biological target: T1, 5'-nucleotidase (Rattus norvegicus) (UniProt P21588); test: Inhibition of rat ecto-5'-nucleotidase expressed in Sf9 cells at 1 mM by capillary electrophoresis method
T1 sequence (whole entry): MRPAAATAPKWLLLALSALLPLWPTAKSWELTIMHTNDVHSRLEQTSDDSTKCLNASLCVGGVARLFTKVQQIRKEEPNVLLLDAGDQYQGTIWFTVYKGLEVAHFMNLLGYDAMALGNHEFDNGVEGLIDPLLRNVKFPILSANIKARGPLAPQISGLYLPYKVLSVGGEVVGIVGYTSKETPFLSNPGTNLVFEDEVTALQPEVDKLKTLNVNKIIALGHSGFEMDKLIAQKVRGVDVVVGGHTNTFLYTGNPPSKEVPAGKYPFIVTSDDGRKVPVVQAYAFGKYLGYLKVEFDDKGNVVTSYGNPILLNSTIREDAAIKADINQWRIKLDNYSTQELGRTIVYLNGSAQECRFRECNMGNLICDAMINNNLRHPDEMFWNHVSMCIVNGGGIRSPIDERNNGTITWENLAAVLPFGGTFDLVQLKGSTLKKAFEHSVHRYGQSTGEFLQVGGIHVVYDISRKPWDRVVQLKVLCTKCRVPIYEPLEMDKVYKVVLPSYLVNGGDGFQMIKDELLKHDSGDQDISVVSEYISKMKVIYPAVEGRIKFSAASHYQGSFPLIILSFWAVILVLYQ
How it was run: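 Test agent at 1 mM with 500 μM AMP in 10 mM Hepes pH 7.4, 2 mM MgCl2, 1 mM CaCl2. Incubated 15 min at 37 °C, stopped at 99 °C for 10 min. Adenosine quantified by capillary electrophoresis, UV peak area at 260 nm.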

| SMILES | inhibition |
| --- | --- |
| Nc1c(S(=O)(=O)O)cc(NCc2ccccc2)c2c1C(=O)c1ccccc1C2=O | 43% |
| COc1ccc(CCNc2cc(S(=O)(=O)O)c(N)c3c2C(=O)c2ccccc2C3=O)cc1OC | 44% |
| Nc1c(S(=O)(=O)O)cc(Nc2cccc(C(=O)O)c2)c2c1C(=O)c1ccccc1C2=O | 26% |
| Nc1c(S(=O)(=O)O)cc(Nc2ccc(Nc3ccccc3)cc2)c2c1C(=O)c1ccccc1C2=O | 37% |
| Cc1cccc(Nc2cc(S(=O)(=O)O)c(N)c3c2C(=O)c2ccccc2C3=O)c1C | 39% |
| Nc1c(S(=O)(=O)O)cc(Nc2ccc(CC(=O)O)cc2)c2c1C(=O)c1ccccc1C2=O | 26% |
| Nc1cc(Nc2cc(S(=O)(=O)O)c(N)c3c2C(=O)c2ccccc2C3=O)cc(C(=O)O)c1 | 44% |
| COc1ccccc1Nc1cc(S(=O)(=O)O)c(N)c2c1C(=O)c1ccccc1C2=O | 9% |
| Nc1c(S(=O)(=O)O)cc(Nc2ccc(Cl)cc2C(=O)O)c2c1C(=O)c1ccccc1C2=O | 52% |
| Nc1c(S(=O)(=O)O)cc(Nc2cccc3ccc(S(=O)(=O)O)cc23)c2c1C(=O)c1ccccc1C2=O | 0% |
| Cc1ccccc1Nc1cc(S(=O)(=O)O)c(N)c2c1C(=O)c1ccccc1C2=O | 33% |
| CCOP(=O)(Cc1ccc(Nc2cc(S(=O)(=O)O)c(N)c3c2C(=O)c2ccccc2C3=O)cc1)OCC | 28% |
| CCOc1ccc(Nc2cc(S(=O)(=O)O)c(N)c3c2C(=O)c2ccccc2C3=O)cc1 | 31% |
| Nc1c(S(=O)(=O)O)cc(NCCc2ccccc2)c2c1C(=O)c1ccccc1C2=O | 53% |
| Nc1c(S(=O)(=O)O)cc(NC2CCCC2)c2c1C(=O)c1ccccc1C2=O | 51% |
| Nc1c(S(=O)(=O)O)cc(NCCc2ccc(Cl)cc2)c2c1C(=O)c1ccccc1C2=O | 62% |
| Cc1ccc(Nc2cc(S(=O)(=O)O)c(N)c3c2C(=O)c2ccccc2C3=O)c(C)c1 | 47% |
| Nc1c(S(=O)(=O)O)cc(Nc2ccccc2S(=O)(=O)O)c2c1C(=O)c1ccccc1C2=O | 14% |
| Nc1cccc(Nc2cc(S(=O)(=O)O)c(N)c3c2C(=O)c2ccccc2C3=O)c1 | 31% |
| CC(C)Nc1cc(S(=O)(=O)O)c(N)c2c1C(=O)c1ccccc1C2=O | 15% |
| Nc1c(S(=O)(=O)O)cc(Nc2cc3ccccc3c3ccccc23)c2c1C(=O)c1ccccc1C2=O | 58% |
| Cc1ccc(C)c(Nc2cc(S(=O)(=O)O)c(N)c3c2C(=O)c2ccccc2C3=O)c1 | 26% |
| Nc1c(S(=O)(=O)O)cc(Nc2cc(F)ccc2C(=O)O)c2c1C(=O)c1ccccc1C2=O | 60% |
| Nc1c(S(=O)(=O)O)cc(Nc2ccc(Br)cc2C(=O)O)c2c1C(=O)c1ccccc1C2=O | 56% |
| Nc1c(S(=O)(=O)O)cc(Nc2cc(Cl)ccc2C(=O)O)c2c1C(=O)c1ccccc1C2=O | 27% |
| Cc1cc(Nc2ccccc2)c2c(c1N)C(=O)c1ccccc1C2=O | 4% |
| CCOc1ccccc1Nc1cc(S(=O)(=O)O)c(N)c2c1C(=O)c1ccccc1C2=O | 56% |
| Nc1ccccc1Nc1cc(S(=O)(=O)O)c(N)c2c1C(=O)c1ccccc1C2=O | 47% |
| Nc1c(S(=O)(=O)O)cc(Nc2ccc(C(=O)O)cc2)c2c1C(=O)c1ccccc1C2=O | 34% |

biological target: P2Y purinoceptor 2 (Homo sapiens, UniProt P41231); test: Antagonist activity at human P2Y2 receptor expressed in astrocytoma cells assessed as inhibition of intracellular calcium mobilization; type: functional, cell-based
Sequence (P41231 whole entry): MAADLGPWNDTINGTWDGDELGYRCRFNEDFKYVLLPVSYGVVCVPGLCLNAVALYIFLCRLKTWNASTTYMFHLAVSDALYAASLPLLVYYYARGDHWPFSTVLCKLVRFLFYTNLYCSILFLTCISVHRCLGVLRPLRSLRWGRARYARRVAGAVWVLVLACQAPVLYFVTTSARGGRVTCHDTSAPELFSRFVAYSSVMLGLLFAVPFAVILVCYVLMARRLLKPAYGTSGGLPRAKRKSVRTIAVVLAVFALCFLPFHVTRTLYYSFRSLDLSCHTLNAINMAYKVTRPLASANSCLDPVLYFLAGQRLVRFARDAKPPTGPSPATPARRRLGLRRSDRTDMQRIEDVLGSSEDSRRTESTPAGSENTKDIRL
How it was run: (§1)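 Astrocytoma cells stably expressing the receptor, loaded with Fura-2 AM. Cells preincubated with test agent for at least 20 min, then challenged with 1 μM UTP (P2Y2), 3 μM UTP (P2Y4) or 3 μM UDP (P2Y6). Ca2+ fluorescence read at ex 320/em 520 nm. Full curves (7-8 concentrations over 3 log units) run when inhibition exceeded 40% at 10 μM. Three experiments, each in triplicate.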

| SMILES | IC50 |
| --- | --- |
| Nc1c(S(=O)(=O)O)cc(Nc2ccc(O)cc2)c2c1C(=O)c1ccccc1C2=O | 4.63 µM |

biological target: P2Y purinoceptor 6 (Rattus norvegicus, UniProt Q63371); test: Antagonist activity at rat P2Y6 receptor expressed in astrocytoma cells assessed as inhibition of intracellular calcium mobilization; type: functional, cell-based; how it was run: as §1
Sequence (Q63371 whole entry): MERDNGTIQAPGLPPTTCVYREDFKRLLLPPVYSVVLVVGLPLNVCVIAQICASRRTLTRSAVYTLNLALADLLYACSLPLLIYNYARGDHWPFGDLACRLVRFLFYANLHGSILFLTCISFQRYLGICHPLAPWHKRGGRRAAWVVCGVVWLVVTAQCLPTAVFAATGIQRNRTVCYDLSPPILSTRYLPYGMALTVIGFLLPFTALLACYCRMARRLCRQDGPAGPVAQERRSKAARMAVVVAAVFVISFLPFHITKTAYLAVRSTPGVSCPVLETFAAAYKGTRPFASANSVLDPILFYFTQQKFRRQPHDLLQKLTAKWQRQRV

| SMILES | IC50 |
| --- | --- |
| Nc1c(S(=O)(=O)O)cc(Nc2ccc(O)cc2)c2c1C(=O)c1ccccc1C2=O | 5.3 µM |

biological target: P2Y purinoceptor 4 (Homo sapiens, UniProt P51582); test: Antagonist activity at human P2Y4 receptor expressed in astrocytoma cells assessed as inhibition of intracellular calcium mobilization; type: functional, cell-based; how it was run: as §1
Sequence (P51582 whole entry): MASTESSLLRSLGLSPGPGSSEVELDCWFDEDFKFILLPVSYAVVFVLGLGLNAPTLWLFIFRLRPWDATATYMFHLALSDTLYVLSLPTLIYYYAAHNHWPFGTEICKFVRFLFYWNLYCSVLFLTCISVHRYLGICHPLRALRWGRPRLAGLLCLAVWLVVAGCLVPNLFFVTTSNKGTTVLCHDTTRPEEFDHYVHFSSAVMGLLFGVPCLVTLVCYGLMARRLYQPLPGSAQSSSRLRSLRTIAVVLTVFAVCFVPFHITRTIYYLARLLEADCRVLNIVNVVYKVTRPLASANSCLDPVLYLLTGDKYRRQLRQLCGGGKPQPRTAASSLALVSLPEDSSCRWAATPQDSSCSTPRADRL

| SMILES | IC50 |
| --- | --- |
| Nc1c(S(=O)(=O)O)cc(Nc2ccc(O)cc2)c2c1C(=O)c1ccccc1C2=O | 2.37 µM |
| Nc1c(S(=O)(=O)O)cc(Nc2ccc(Nc3nc(Cl)nc(Nc4cccc(S(=O)(=O)O)c4)n3)c(S(=O)(=O)O)c2)c2c1C(=O)c1ccccc1C2=O [RB 2] | 9.79 µM |

biological target: T2, 5'-nucleotidase (Rattus norvegicus, UniProt P21588); test: Inhibition of rat ecto-5'-nucleotidase expressed in Sf9 cells by capillary electrophoresis method
T2 sequence (P21588 whole entry): T1 sequence (whole entry)
How it was run: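 Rat eN, GST-fused, made in Sf9 cells and purified on GSH-agarose. 500 μM AMP in Hepes pH 7.4 with Mg2+/Ca2+, 37 °C for 15 min. Adenosine measured by capillary electrophoresis at 260 nm. Inhibitor at 6-8 concentrations spanning about 3 log units. […] Three experiments, each in duplicate.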

| SMILES | Ki |
| --- | --- |
| Nc1c(S(=O)(=O)O)cc(Nc2ccc(S(=O)(=O)O)cc2)c2c1C(=O)c1ccccc1C2=O | 3.43 µM |
| Nc1c(S(=O)(=O)O)cc(Nc2ccc(Br)cc2)c2c1C(=O)c1ccccc1C2=O | 11.3 µM |
| Nc1ccc(Nc2cc(S(=O)(=O)O)c(N)c3c2C(=O)c2ccccc2C3=O)cc1S(=O)(=O)O | 10 µM |
| Nc1c(S(=O)(=O)O)cc(Nc2ccc(Oc3ccccc3)cc2)c2c1C(=O)c1ccccc1C2=O | 1.51 µM |
| Cc1ccc2ccccc2c1Nc1cc(S(=O)(=O)O)c(N)c2c1C(=O)c1ccccc1C2=O | 2.74 µM |
| Nc1c(S(=O)(=O)O)cc(Nc2ccc3ccccc3c2)c2c1C(=O)c1ccccc1C2=O | 1.47 µM |
| Nc1c(S(=O)(=O)O)cc(Nc2ccc3cc(C(=O)O)ccc3c2)c2c1C(=O)c1ccccc1C2=O | 3.43 µM |
| Nc1ncnc2c1ncn2[C@H]1O[C@@H](COP(=O)(O)CP(=O)(O)O)[C@H](O)[C@@H]1O | 0.00087 µM |
| Cc1cc(C)c(Nc2cc(S(=O)(=O)O)c(N)c3c2C(=O)c2ccccc2C3=O)c(C)c1N | 36 µM |
| Nc1c(S(=O)(=O)O)cc(Nc2ccc(O)cc2)c2c1C(=O)c1ccccc1C2=O | 0.62 µM |
| Nc1c(S(=O)(=O)O)cc(Nc2ccc(Nc3nc(Cl)nc(Nc4cccc(S(=O)(=O)O)c4)n3)c(S(=O)(=O)O)c2)c2c1C(=O)c1ccccc1C2=O [RB 2] | 3.07 µM |
| Nc1c(S(=O)(=O)O)cc(Nc2cccc3cc4ccccc4cc23)c2c1C(=O)c1ccccc1C2=O | 2.93 µM |
| Nc1c(S(=O)(=O)O)cc(Nc2cccc3cccc(S(=O)(=O)O)c23)c2c1C(=O)c1ccccc1C2=O | 6.05 µM |
| Nc1c(S(=O)(=O)O)cc(Nc2ccc(F)cc2)c2c1C(=O)c1ccccc1C2=O | 5.67 µM |
| Nc1c(S(=O)(=O)O)cc(Nc2ccccc2O)c2c1C(=O)c1ccccc1C2=O | 1.84 µM |
| Nc1c(S(=O)(=O)O)cc(Nc2cccc3cc(S(=O)(=O)O)ccc23)c2c1C(=O)c1ccccc1C2=O | 15.3 µM |
| Cc1ccc(Nc2cc(S(=O)(=O)O)c(N)c3c2C(=O)c2ccccc2C3=O)cc1 | 360 µM |
| Nc1ccc(Nc2cc(S(=O)(=O)O)c(N)c3c2C(=O)c2ccccc2C3=O)cc1 | 0.297 µM |
| Cc1cccc(Nc2cc(S(=O)(=O)O)c(N)c3c2C(=O)c2ccccc2C3=O)c1 | 12.3 µM |
| Nc1c(S(=O)(=O)O)cc(Nc2ccc(Cl)cc2)c2c1C(=O)c1ccccc1C2=O | 4.81 µM |
| Nc1cc(Nc2cc(S(=O)(=O)O)c(N)c3c2C(=O)c2ccccc2C3=O)ccc1S(=O)(=O)O | 25.2 µM |
| Nc1c(S(=O)(=O)O)cc(NC2CCCCC2)c2c1C(=O)c1ccccc1C2=O | 1.66 µM |
| Nc1c(S(=O)(=O)O)cc(Nc2ccccc2C(=O)O)c2c1C(=O)c1ccccc1C2=O | 6.53 µM |
| Nc1c(S(=O)(=O)O)cc(Nc2cccc3c(S(=O)(=O)O)cccc23)c2c1C(=O)c1ccccc1C2=O | 11.7 µM |
| Nc1ccccc1Nc1cc(S(=O)(=O)O)c(N)c2c1C(=O)c1ccccc1C2=O | 47 µM |

biological target: T3, Ectonucleoside triphosphate diphosphohydrolase 1 (Homo sapiens, UniProt P49961); test: Inhibition of human NTPdase1 by capillary electrophoresis method
T3 sequence (P49961 whole entry): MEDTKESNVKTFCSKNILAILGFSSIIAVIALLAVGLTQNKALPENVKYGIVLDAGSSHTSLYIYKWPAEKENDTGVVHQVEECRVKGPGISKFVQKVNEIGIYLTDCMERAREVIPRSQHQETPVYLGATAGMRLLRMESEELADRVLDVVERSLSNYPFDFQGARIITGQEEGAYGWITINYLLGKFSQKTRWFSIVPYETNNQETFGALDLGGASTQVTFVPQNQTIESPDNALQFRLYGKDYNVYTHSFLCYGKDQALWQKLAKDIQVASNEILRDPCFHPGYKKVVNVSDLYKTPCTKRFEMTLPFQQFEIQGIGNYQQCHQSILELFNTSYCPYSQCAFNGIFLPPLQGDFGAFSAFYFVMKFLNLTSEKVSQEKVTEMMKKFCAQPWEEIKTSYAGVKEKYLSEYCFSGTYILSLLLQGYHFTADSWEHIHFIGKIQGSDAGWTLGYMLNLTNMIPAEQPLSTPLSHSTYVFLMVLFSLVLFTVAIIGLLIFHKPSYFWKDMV
How it was run: (§2)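 Membrane preparations containing human NTPDase1, 2 or 3. Inhibitor added in water or 1% DMSO. Incubated 10 min at 37 °C, stopped at 99 °C for 5 min. Diluted with 20 μM UMP as internal standard, then analysed by capillary electrophoresis. Triplicates in two experiments.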

| SMILES | Ki |
| --- | --- |
| Nc1c(S(=O)(=O)O)cc(Nc2ccc(O)cc2)c2c1C(=O)c1ccccc1C2=O | 10.7 µM |

biological target: T4, Ectonucleoside triphosphate diphosphohydrolase 2 (Homo sapiens, UniProt Q9Y5L3); test: Inhibition of human NTPdase2 by capillary electrophoresis method; how it was run: as §2
T4 sequence (Q9Y5L3 whole entry): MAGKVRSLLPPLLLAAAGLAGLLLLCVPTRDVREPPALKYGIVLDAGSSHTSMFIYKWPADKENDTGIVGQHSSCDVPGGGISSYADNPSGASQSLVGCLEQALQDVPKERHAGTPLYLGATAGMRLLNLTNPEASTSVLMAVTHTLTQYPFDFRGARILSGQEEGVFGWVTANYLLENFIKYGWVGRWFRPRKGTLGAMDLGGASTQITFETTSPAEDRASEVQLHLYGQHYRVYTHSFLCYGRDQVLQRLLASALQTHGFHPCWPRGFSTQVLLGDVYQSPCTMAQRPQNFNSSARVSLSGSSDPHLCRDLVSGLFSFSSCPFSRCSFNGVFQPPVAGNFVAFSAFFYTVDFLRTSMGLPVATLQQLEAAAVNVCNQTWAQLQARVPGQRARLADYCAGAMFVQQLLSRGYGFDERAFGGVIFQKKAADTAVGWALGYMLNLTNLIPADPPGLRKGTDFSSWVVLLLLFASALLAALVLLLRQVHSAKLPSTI

| SMILES | Ki |
| --- | --- |
| Nc1c(S(=O)(=O)O)cc(Nc2ccc(O)cc2)c2c1C(=O)c1ccccc1C2=O | > 200 µM |

Source: ChEMBL document CHEMBL1157570, “Development of potent and selective inhibitors of ecto-5'-nucleotidase based on an anthraquinone scaffold” (J Med Chem, 2010)
